ChEMBL document CHEMBL1153988 (J Med Chem, 2009)
Calls of active or inactive are those of the source. The rule behind the calls is not given here.

What was measured:
Rattus norvegicus [1] = experiment: Neurotoxicity in albino Sprague-Dawley rat assessed as minimal motor impairment at 200 mg/kg, po; assay type: toxicity, organism-based; design: dose 200 mg/kg, route oral; conditions: in vivo
Method in brief: (§1)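 Neurotoxicity was scored in male Sprague-Dawley albino rats (100-150 g) dosed orally with a suspension in 0.5% methylcellulose. The read-out was the fraction of animals showing neurotoxicity (minimal motor impairment).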

Mus musculus [2] = experiment: Anticonvulsant activity in CF1 albino mouse assessed as protection against maximal electroshock-induced seizures at 30 mg/kg, ip after 4 hrs; assay type: functional, organism-based; design: dose 30 mg/kg
Method in brief: (§2)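 Adult male CF no. 1 albino mice (18-25 g). Test compound suspended in 0.5% methylcellulose and given intraperitoneally at 0.01 mL/g body weight. Maximal electroshock challenge at the stated time. Read-out is the number of animals protected over the number tested; neurotoxicity is scored in parallel.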

Rattus norvegicus [3] = experiment: Anticonvulsant activity in albino Sprague-Dawley rat assessed as protection against maximal electroshock-induced seizures at 50 mg/kg, po after 4 hrs; assay type: functional, organism-based; design: dose 50 mg/kg
Method in brief: (§3)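 Adult male Sprague-Dawley albino rats (100-150 g) dosed orally with compound suspended in 0.5% methylcellulose (0.04 mL per 10 g). Maximal electroshock challenge at the stated time. Protection is scored in 25% steps as the fraction of animals protected, with neurotoxicity recorded in parallel.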

Rattus norvegicus [4] = experiment: Anticonvulsant activity in albino Sprague-Dawley rat assessed as protection against maximal electroshock-induced seizures at 50 mg/kg, po after 2 hrs; assay type: functional; method in brief: as §3
Mus musculus [5] = experiment: Anticonvulsant activity in CF1 albino mouse assessed as protection against scMet-induced seizures at 30 mg/kg, ip after 0.5 hrs; assay type: functional, organism-based; design: dose 30 mg/kg
Method in brief: (§4)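 Adult male CF no. 1 albino mice (18-25 g) dosed intraperitoneally with compound suspended in 0.5% methylcellulose (0.01 mL/g). Convulsant challenge given subcutaneously as a 0.85% pentylenetetrazol solution in 0.9% saline. Read-out is animals protected over animals tested, with neurotoxicity scored in parallel.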

Rattus norvegicus [6] = experiment: Anticonvulsant activity in albino Sprague-Dawley rat assessed as protection against maximal electroshock-induced seizures at 50 mg/kg, po after 15 mins; assay type: functional; method in brief: as §3
Rattus norvegicus [7] = experiment: Anticonvulsant activity in albino Sprague-Dawley rat assessed as protection against scMet-induced seizures at 50 mg/kg, po after 4 hrs; assay type: functional
Method in brief: (§5)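 Male Sprague-Dawley albino rats (100-150 g) were given the compound orally as a suspension in 0.5% methylcellulose. Seizures were induced by subcutaneous pentylenetetrazol, dissolved in 0.9% saline as a 2.82% solution. The read-out was animals protected over animals tested.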

Mus musculus [8] = experiment: Neurotoxicity in CF1 albino mouse at 300 mg/kg, ip after 0.5 hrs; assay type: toxicity, organism-based; design: dose 300 mg/kg, route intraperitoneal; conditions: in vivo
Method in brief: (§6)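 Male CF no. 1 albino mice (18-25 g) received a single ip dose as a suspension in 0.5% methylcellulose. The read-out was the number of animals showing neurotoxicity (minimal motor impairment) over the number tested.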

Mus musculus [9] = experiment: Anticonvulsant activity in CF1 albino mouse assessed as protection against scMet-induced seizures at 300 mg/kg, ip after 0.5 hrs; assay type: functional, organism-based; design: dose 300 mg/kg; method in brief: as §4
Mus musculus [10] = experiment: Neurotoxicity in CF1 albino mouse at 300 mg/kg, ip after 4 hrs; assay type: toxicity, organism-based; design: dose 300 mg/kg, route intraperitoneal; conditions: in vivo; method in brief: as §6
Mus musculus [11] = experiment: Neurotoxicity in CF1 albino mouse at 30 mg/kg, ip after 0.5 hrs; assay type: toxicity, organism-based; design: dose 30 mg/kg, route intraperitoneal; conditions: in vivo; method in brief: as §6
Rattus norvegicus [12] = experiment: Neurotoxicity in albino Sprague-Dawley rat at 50 mg/kg, po; assay type: toxicity, organism-based; design: dose 50 mg/kg, route oral; conditions: in vivo; method in brief: as §1
Mus musculus [13] = experiment: Anticonvulsant activity in CF1 albino mouse assessed as protection against maximal electroshock-induced seizures at 100 mg/kg, ip after 4 hrs; assay type: functional, organism-based; design: dose 100 mg/kg; method in brief: as §2
Rattus norvegicus [14] = species: Rattus norvegicus; experiment: Protective index, ratio of TD50 for albino Sprague-Dawley rat to ED50 for scMet-induced albino Sprague-Dawley rat seizure model; assay type: functional
Method in brief: (§7)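 Protective index is the rat TD50 (minimal motor impairment) divided by the ED50 in the MES or sc pentylenetetrazol test. Male Sprague-Dawley rats were dosed orally in 0.5% methylcellulose, and both values came from probit analysis.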

Mus musculus [15] = experiment: Neurotoxicity in CF1 albino mouse at 30 mg/kg, ip after 4 hrs; assay type: toxicity, organism-based; design: dose 30 mg/kg, route intraperitoneal; conditions: in vivo; method in brief: as §6
Mus musculus [16] = experiment: Neurotoxicity in CF1 albino mouse at 100 mg/kg, ip after 4 hrs; assay type: toxicity, organism-based; design: dose 100 mg/kg, route intraperitoneal; conditions: in vivo; method in brief: as §6
Rattus norvegicus [17] = experiment: Anticonvulsant activity in albino Sprague-Dawley rat assessed as protection against maximal electroshock-induced seizures at 50 mg/kg, po after 1 hr; assay type: functional; method in brief: as §3
Mus musculus [18] = experiment: Anticonvulsant activity in CF1 albino mouse assessed as protection against scMet-induced seizures at 300 mg/kg, ip after 4 hrs; assay type: functional, organism-based; design: dose 300 mg/kg; method in brief: as §4
Mus musculus [19] = experiment: Anticonvulsant activity in CF1 albino mouse assessed as protection against maximal electroshock-induced seizures at 300 mg/kg, ip after 4 hrs; assay type: functional, organism-based; design: dose 300 mg/kg; method in brief: as §2
Rattus norvegicus [20] = experiment: Anticonvulsant activity in albino Sprague-Dawley rat assessed as protection against scMet-induced seizures at 50 mg/kg, po after 15 mins; assay type: functional; method in brief: as §5
Mus musculus [21] = experiment: Anticonvulsant activity in CF1 albino mouse assessed as protection against scMet-induced seizures at 100 mg/kg, ip after 0.5 hrs; assay type: functional, organism-based; design: dose 100 mg/kg; method in brief: as §4
Rattus norvegicus [22] = species: Rattus norvegicus; experiment: Protective index, ratio of TD50 for albino Sprague-Dawley rat to ED50 for maximal electroshock-induced albino Sprague-Dawley rat seizure model; assay type: functional; method in brief: as §7
Mus musculus [23] = experiment: Anticonvulsant activity in CF1 albino mouse assessed as protection against maximal electroshock-induced seizures at 100 mg/kg, ip after 0.5 hrs; assay type: functional, organism-based; design: dose 100 mg/kg; method in brief: as §2
Rattus norvegicus [24] = experiment: Anticonvulsant activity in albino Sprague-Dawley rat assessed as protection against scMet-induced seizures at 50 mg/kg, po after 2 hrs; assay type: functional; method in brief: as §5
Rattus norvegicus [25] = experiment: Anticonvulsant activity in albino Sprague-Dawley rat assessed as protection against maximal electroshock-induced seizures at 50 mg/kg, po after 30 mins; assay type: functional; method in brief: as §3
Rattus norvegicus [26] = experiment: Anticonvulsant activity in albino Sprague-Dawley rat assessed as protection against scMet-induced seizures at 50 mg/kg, po after 1 hr; assay type: functional; method in brief: as §5
Mus musculus [27] = experiment: Anticonvulsant activity in CF1 albino mouse assessed as protection against maximal electroshock-induced seizures at 300 mg/kg, ip after 0.5 hrs; assay type: functional, organism-based; design: dose 300 mg/kg; method in brief: as §2
Rattus norvegicus [28] = experiment: Anticonvulsant activity in po dosed albino Sprague-Dawley rat assessed as protection against maximal electroshock-induced seizures; assay type: functional
Rattus norvegicus [29] = experiment: Anticonvulsant activity in albino Sprague-Dawley rat assessed as protection against scMet-induced seizures at 50 mg/kg, po; assay type: functional, organism-based; design: dose 50 mg/kg; method in brief: as §5
Mus musculus [30] = experiment: Anticonvulsant activity in CF1 albino mouse assessed as protection against scMet-induced seizures at 30 mg/kg, ip after 4 hrs; assay type: functional, organism-based; design: dose 30 mg/kg; method in brief: as §4
Mus musculus [31] = experiment: Anticonvulsant activity in CF1 albino mouse assessed as protection against maximal electroshock-induced seizures at 30 mg/kg, ip after 0.5 hrs; assay type: functional, organism-based; design: dose 30 mg/kg; method in brief: as §2
Rattus norvegicus [32] = experiment: Anticonvulsant activity in po dosed albino Sprague-Dawley rat assessed as protection against scMet-induced seizures; assay type: functional
Method in brief: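 Male Sprague-Dawley albino rats (100-150 g) were dosed orally in 0.5% methylcellulose and tested by MES or by sc pentylenetetrazol (2.82% in 0.9% saline). Doses were varied to give 3-4 points between 0% and 100% protection. ED50 and 95% confidence intervals came from probit analysis.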

[33] = Neurotoxicity in po dosed albino Sprague-Dawley rat assessed as minimal motor impairment; assay type: toxicity, organism-based; conditions: in vivo
Method in brief: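 Rats: male Sprague-Dawley (100-150 g), oral dosing in 0.5% methylcellulose. Doses were varied to give four points between no minimal motor impairment and all animals impaired. TD50 and 95% confidence intervals came from probit analysis.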

Rattus norvegicus [34] = experiment: Anticonvulsant activity in albino Sprague-Dawley rat assessed as protection against scMet-induced seizures at 50 mg/kg, po after 30 mins; assay type: functional; method in brief: as §5
Mus musculus [35] = experiment: Anticonvulsant activity in CF1 albino mouse assessed as protection against scMet-induced seizures at 100 mg/kg, ip after 4 hrs; assay type: functional, organism-based; design: dose 100 mg/kg; method in brief: as §4

CC1(C)C(C)(C)C1(Cl)C(N)=O
Activity (Rattus norvegicus [1]): Non-toxic | Activity (Mus musculus [2]): Non-toxic | Activity (Rattus norvegicus [3]): inactive | Activity (Rattus norvegicus [4]): 75% | Activity (Mus musculus [5]): Non-toxic | Activity (Rattus norvegicus [6]): 25% | Activity (Rattus norvegicus [7]): inactive | Activity (Mus musculus [8]): Toxic | Activity (Mus musculus [9]): Toxic | Activity (Mus musculus [10]): Non-toxic | Activity (Mus musculus [11]): Non-toxic | Activity (Rattus norvegicus [12]): Not Active | Activity (Mus musculus [13]): Non-toxic | PI (Rattus norvegicus [14]): >7.8 | Activity (Mus musculus [15]): Non-toxic | Activity (Mus musculus [16]): Non-toxic | Activity (Rattus norvegicus [17]): 75% | Activity (Mus musculus [18]): Non-toxic | Activity (Mus musculus [19]): Non-toxic | Activity (Rattus norvegicus [20]): inactive | Activity (Mus musculus [21]): Non-toxic | PI (Rattus norvegicus [22]): >2.1 | Activity (Mus musculus [23]): Non-toxic | Activity (Rattus norvegicus [24]): 25% | Activity (Rattus norvegicus [25]): 25% | Activity (Rattus norvegicus [26]): 50% | Activity (Mus musculus [27]): Toxic | ED50 (Rattus norvegicus [28]): 97 mg/kg | Activity (Rattus norvegicus [29]): Active | Activity (Mus musculus [30]): Non-toxic | Activity (Mus musculus [31]): Non-toxic | ED50 (Rattus norvegicus [32]): 27 mg/kg | TD50 [33]: > 200 mg/kg | Activity (Rattus norvegicus [34]): 50% | Activity (Mus musculus [35]): Non-toxic
